# NLRP3 yeast inh – NALP3 inflammasome inhibitors in reconstituted yeast, primary screen, luminescence, uHTS. hit rate 0.39% among 330,000. inhibition, % at 10 µM. Yeast reconstituted NLRP3/ASC/caspase-1, beta-gal luminescence, 24 h;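 active = inhibition of 50% or more; inactive = inhibition below 50%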
# NALP1 yeast inh – NALP1 inflammasome inhibitors in reconstituted yeast, colorimetric, S. cerevisiae, triplicate retest; S. cerevisiae NALP1/ASC/caspase-1 growth, X-gal OD620, 72 h; inhibition, % at 10 µM; hit rate 0.61% among 280,000; AID 2071, 2009; in the data active = inhibition mostly above about 24%, no sharp cut-off; inactive = mostly below about 32%
# T cell HTS – modulators of CD8 T cell-vesicle binding, primary screen, mouse 2C CD8+ T cells, flow cytometry; 2C CD8+ T cell-vesicle binding; active compounds read low; response (vesicle binding), % at 7 µM; hit rate 0.068% among 330,000;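 active = response, share of CD8 T cells binding vesicles, and their 90th percentile fluorescence all below set limits, cut at about 80% in these data, passing the limit was not always enough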;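 note: values below 100% mean blocked vesicle binding to the CD8+ T cells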
#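 Material: 2C TCR transgenic mouse naive CD8+ T cells, MACS-purified. Also added: QL9-charged Drosophila Ld/ICAM-1/B7-1 vesicles. Timing: binding 1.5 h at 37 °C. Measured by: high-throughput flow cytometry with anti-B7-1 and anti-CD8 staining. Read-out: percent CD8+ FL2 mean versus row control. Controls: Unloaded micro-vesicles (low), QL9 vesicles with 0.7% DMSO (high).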
# Bfl-1 A1 inh – caspase 3/7 activation in MEF A1-2A-BIM cells, primary screen, A1 inhibitor project, cell-based, luminescence, HTS; caspase activation, % (test concentration not listed); Caspase-Glo 3/7 luminescence, 3 h; percent of clofoctol response, vehicle zero; hit rate 0.066% among 330,000;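 active = over half of replicate activation scores above 10%, or exactly half above 10 with the replicate mean above 10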
# A number is an active result; n = inactive; x = not tested or not shown. Shown are actives, neighbours in structure and some others; about 1% of the full set was active somewhere.
SMILES,NLRP3 yeast inh,NALP1 yeast inh,T cell HTS,Bfl-1 A1 inh
O=C(C[C@@H]1C/C=C\CC[C@H](Cc2ccc(F)cc2)C(=O)OC[C@@H](Cc2ccccc2)NC1=O)NCCO,n,x,n,n
O=C(O)C1CCC(Cn2c(SCc3cc(=O)n4cc(Cl)ccc4n3)nc3ccsc3c2=O)CC1 (stereo not given),n,n,25,n
CCSc1ccc(-c2nn(-c3ccccc3)cc2/C=C(/C#N)C(=O)NC)cc1,x,n,n,8.3
COc1ccc(C(=O)n2nc(C#N)c(C#N)c2N)cc1,n,37,n,n
COc1ccccc1-c1cnn2c(NC3CCCC3)cc(C)nc12,n,n,n,n
O=S(=O)(NC1CCCCC1)c1ccc(Cl)s1,n,40.8,n,n
CCOC(=O)c1sc(NC(=O)c2ccccc2)cc1C,n,n,n,n
Cc1ccc(NC(=O)/C(Cl)=C/c2ccccc2)cc1C,n,37,n,n
Cc1sc2ncnc(NCC(C)(C)N3CCOCC3)c2c1C,n,n,56,n
O=C(NCC(=O)N1CCCCCC1)c1ccc(Br)cc1,n,x,n,n
CNC(=O)CSCc1cnn(-c2ccccc2)c1-n1cccc1,n,41.2,n,n
Cn1c(O)c(N=NC(=O)CNC(=O)c2ccco2)c2ccccc21,n,x,n,n
O/N=C/c1ccc(OCc2ccccc2)c(Br)c1,x,n,n,n
O=C(Oc1ccc(-c2nnco2)cc1)N1CCCCC1,n,n,76,n
CCOc1ccccc1NC(=O)/C=C/C(N)=O,n,54,n,n
O=S(=O)(Cc1ccccc1)N1CCn2c(nc3ccccc32)C1,n,40.8,n,n
CC12CCC3c4ccc(O)cc4CCC3C1CCC2=O (stereo not given),n,x,n,n
CCN(CC)S(=O)(=O)c1cc(NC(=O)C2CSC3(C)CCC(=O)N23)ccc1C (stereo not given),n,x,n,n
O=C(c1cc2cc(Cl)ccc2o1)N1CCCC1,n,35,n,n
O=C(COC(=O)c1ccc([N+](=O)[O-])s1)NCc1ccccc1,n,n,n,n
COc1ccccc1NC(=O)c1cccc(S(=O)(=O)N2CCOCC2)c1,n,n,n,n
C=CC[C@H](CC(=O)N(CCO)Cc1ccccc1)C(=O)N[C@H](COC(=O)[C@@H](CC=C)CC(=O)OC(C)(C)C)c1ccccc1,n,x,n,n
COc1ccc(C(=O)/C=C/C(=O)N(CC(=O)NC2CCCCC2)Cc2cccs2)c(O)c1,n,n,n,26.5
O=C(COc1ccc(/C=N/NC(=O)c2cc3ccccc3o2)cc1Cl)Nc1ccccc1,n,n,n,64
CC(C)(C)CC(=O)Nc1cccc2c1CCCC2,n,n,n,n
SMILES,NLRP3 yeast inh,NALP1 yeast inh,T cell HTS,Bfl-1 A1 inh
Cc1ccc(NC2=C(NC(=O)c3ccccc3)C(=O)c3ccccc3C2=O)cc1Cl,n,64.6,n,n
OCCN1CCN(c2nc(NCc3ccco3)c3ccccc3n2)CC1,n,n,n,n
COc1ccc2oc(=O)c(-c3csc(Nc4cccc(O)c4)n3)cc2c1,n,n,0.0,n
Cc1ccc(/C=N/NC(=O)c2cc(C)oc2C)cc1,n,36,n,n
Cc1ccc(C(=O)Nc2nnc(S(=O)(=O)N3CCC(C)CC3)s2)cc1,n,n,n,n
CNCCCOc1ccc(C(C)(C)c2ccccc2)cc1,x,n,x,x
CCOc1ccccc1NC(=O)c1ccc(S(=O)(=O)N(C)C)cc1,n,41,n,n
COc1ccc(NC(=O)CS(=O)(=O)Cc2nc(-c3ccc(C)cc3)oc2C)cc1,n,45,n,n
Cc1ccc(S(=O)(=O)c2c(COC(=O)c3ccccc3Cl)c(-c3ccccc3)nn2C)cc1,n,42,n,n
Cc1cccc(-n2nnc(C(=O)NCc3ccccc3Cl)c2N)c1,n,27,n,n
Cc1cccc2[nH]c(CCNC(=O)C3CCC(=O)N(CCc4cccc(F)c4)C3)nc12 (stereo not given),n,n,n,n
CCCCNC(=O)c1ccc(Cn2c(=S)[nH]c3c([nH]c4ccc(OC)cc43)c2=O)cc1,n,n,n,51
CCCCNc1nc(-c2ccccc2)c(C(=O)OCC)cc1C#N,n,44,n,n
c1nc(NCC2(N3CCOCC3)CCCCC2)c2ccsc2n1,n,n,n,n
c1ccc(Cn2ncc3c(Nc4ccccc4)ncnc32)cc1,n,x,n,n
COc1ccc(S(=O)(=O)NCC2CCCN(Cc3ccc(C)o3)C2)cc1 (stereo not given),n,33,n,n
CCOC(=O)c1sc(NC(=O)c2ccc(S(=O)(=O)N(C)C)cc2)cc1C,n,41,n,n
O=C(Nc1ccccc1O)c1cccc(S(=O)(=O)N2CCOCC2)c1,n,28.7,n,n
O=C(CN1CCN(c2ccc(F)cc2)CC1)N1CCC(Cc2ccccc2)CC1,n,31,n,n
CC(Cc1ccccc1)NC(=O)c1cc([N+](=O)[O-])ccc1Cl (stereo not given),n,36,n,n
CN(C)S(=O)(=O)c1ccc(NC(=O)c2ccc([N+](=O)[O-])cc2)cc1,n,x,0.0,x
Cc1ccc(NC(=O)c2cccc(S(=O)(=O)N3CCN(c4ccccc4)CC3)c2)nc1,n,x,n,n
COc1ccc(Nc2nc(-c3cc4cccc(OC)c4oc3=O)cs2)cc1,n,n,n,n
Cc1cc(C)nc(NC(=O)c2c(F)c(F)c(F)c(C(=O)Nc3cc(C)cc(C)n3)c2F)c1,n,x,n,n
Cc1nc2c(Br)c3nc(C(F)(F)F)[nH]c3c(Br)c2[nH]1,n,48,n,n
SMILES,NLRP3 yeast inh,NALP1 yeast inh,T cell HTS,Bfl-1 A1 inh
O=S(=O)(c1ccc(Br)s1)N1CCN(c2ccccc2)CC1,n,n,n,n
CCN(CC)c1ccc(NC(=O)C2=CC=CN3CCS(=O)(=O)N=C23)cc1,n,x,0.0,n
CCOC(=O)COc1ccc2ccccc2c1/C=C/[N+](=O)[O-],x,79.2,n,n
CCOc1ccc(NC(=O)N(CCN2CCOCC2)Cc2ccc3c(c2)CCCN3CC)cc1,n,n,n,n
Cc1ccc(N2CC(C(=O)Nc3ccc(S(=O)(=O)N4CCOCC4)cc3)CC2=O)cc1Cl (stereo not given),n,x,n,n
CCOc1ccccc1NC(=O)c1ccc(S(=O)(=O)N(C)c2ccccc2)cc1,n,x,n,n
N#C/C(=C\c1ccc(C#N)cc1)C(=O)c1ccccc1,x,n,n,n
COCCCn1cnnc1SC(C)C(=O)Nc1ccc(S(=O)(=O)N2CCOCC2)cc1 (stereo not given),n,x,n,n
Cc1sc2ncnc(NCC3(N4CCOCC4)CCCCC3)c2c1C,n,44,n,n
Cn1c(O)c(N=NC(=O)CNC(=O)/C=C/c2ccccc2)c2ccccc21,n,36.6,n,n
CCCN1CCCc2cc(CN(CCCN3CCOCC3)C(=O)Nc3ccc(OCC)cc3)ccc21,n,45,n,n
COc1ccc(CCNCC(=O)Nc2ccc(C)c(S(=O)(=O)N(C)C)c2)cc1OC,n,36,n,n
